Results reported in article PMC2669314 (Journal of medicinal chemistry, 2009).
Like-named read-outs stand apart in the source and are kept apart here. Blank lines part the entries; values can stand above or below the molecule they belong to. Where a SMILES comes first, the peptide text is derived from it. [ ]: non-standard residue; d: D form. The star is where a group is joined. FITC = O=C1OC2(c3ccc(O)cc3Oc3cc(O)ccc32)c2ccc(NC(=S)*)cc21; pY = N[C@@H](Cc1ccc(OP(=O)(O)O)cc1)C(=O)O; Ahx = NCCCCCC(=O)O

Columns and labels:
Shc SH2 domain [1] = molecular target: T1, Shc SH2 domain (Homo sapiens, UniProt P29353); assay: Fluorescence anisotropy competition assay using peptide 8 as reference peptide; type: binding
T1 sequence (P29353 488-579 limits assumed): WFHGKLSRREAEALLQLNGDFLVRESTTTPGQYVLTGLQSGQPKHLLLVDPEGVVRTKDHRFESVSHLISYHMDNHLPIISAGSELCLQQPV

Shc SH2 domain [2] = molecular target: T1, Shc SH2 domain; assay: Steady state; type: binding; settings: for Kd ± s.d.: Table 1, FITC-labelled peptides, n.b. = no binding
Method in brief: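 Direct titration: 5 nM N-terminal fluorescein-labelled peptide in 1× BS with 10% (v/v) DMSO, with Shc protein serially diluted in from a 100 μM starting concentration. Excitation at 485 nm and parallel/perpendicular emission at 535 nm. Kd comes from fitting anisotropy against protein concentration to a single-site quadratic binding model, corrected for the bound/free fluorescence intensity ratio.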

Shc SH2 domain protein [3] = molecular target: T2, Shc SH2 domain protein (UniProt P29353); assay: fluorescence polarisation
T2 sequence: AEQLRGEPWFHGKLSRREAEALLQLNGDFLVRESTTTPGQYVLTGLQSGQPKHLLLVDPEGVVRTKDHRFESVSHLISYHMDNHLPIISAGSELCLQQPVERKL

[4] = molecular target: FITC-NH-(CH2)3-CO-L-pY-Q-G-L-S-amide; assay: fluorescence polarisation
[5] = molecular target: FITC-NH-(CH2)5-CO-pY-Q-G-L-S-amide; assay: fluorescence polarisation
[6] = molecular target: FITC-NH-(CH2)2-CO-L-pY-Q-G-L-S-amide; assay: fluorescence polarisation
[7] = molecular target: FITC-NH-(CH2)3-CO-pY-Q-G-L-S-amide; assay: fluorescence polarisation
FITC-pY-Q-G-L-S-amide = assay: fluorescence polarisation
[8] = molecular target: FITC-NH-(CH2)4-CO-pY-Q-G-L-S-amide; assay: fluorescence polarisation
[9] = molecular target: FITC-NH-(CH2)2-CO-pY-Q-G-L-S-amide; assay: fluorescence polarisation
[10] = molecular target: FITC-NH-(CH2)4-CO-L-pY-Q-G-L-S-amide; assay: fluorescence polarisation
Shc SH2 domain protein [11] = molecular target: T2, Shc SH2 domain protein; assay: fluorescence polarisation; remark: listed apart in the source

IC50 (Shc SH2 domain protein [3]): 189 µM
Molecule: Ac-pY-Q-G-L-S-NHR, R = allyl, no N-allyl substitution (peptide 31)

IC50 (Shc SH2 domain protein [3]): 165 µM
Molecule: Ac-pY-Q-G-L-S-NHR, R = homoallyl, no N-allyl substitution (peptide 35)

Kd ± s.d. (Shc SH2 domain [2]): n.b.
Molecule: FITC-NH-(CH2) -CO-L-pY-Q-G-L-S-amide (LYQGLS; not fully specified; FITC-NH-(CH2)-CO- on the N-terminus; phosphotyrosine at 2; C-terminal amide) [compound 10]

Kd ± s.d. (Shc SH2 domain [2]): n.b.
Molecule: FITC-NH-(CH2)-CO-pY-Q-G-L-S-amide (YQGLS; not fully specified; FITC-NH-(CH2)-CO- on the N-terminus; phosphotyrosine at 1; C-terminal amide) [compound 5]

Kd [4]: 8.6 µM
Kd [5]: 4.7 µM
Kd [6]: 7.6 µM
Kd [7]: 7.2 µM
Kd (FITC-pY-Q-G-L-S-amide): 12.4 µM
Kd [8]: 0.35 µM
Kd [9]: 1.09 µM
Kd [10]: 8.9 µM
Molecule: Shc SH2 domain protein (from UniProt P29353 480-583) (domain or fragment)

IC50 (Shc SH2 domain protein [11]): 91 µM
Molecule: Ac-[pY]QGL-{NH‑allyl} [Ac-pY-Q-G-L-NHR, R = allyl, no N-allyl substitution (peptide 38)]

Second part, the molecule before the results:

Molecule: CC(=O)N[C@@H](Cc1ccc(OP(=O)(O)O)cc1)C(=O)N[C@@H](CCC(N)=O)C(=O)NCC(=O)N[C@@H](CC(C)C)C(=O)N[C@@H](CO)C(N)=O [Ac-pY-Q-G-L-S-amide] (HELM PEPTIDE1{[ac].[O=C([C@H](Cc1ccc(OP(=O)(O)O)cc1)N[*:1])[*:2]].Q.G.L.S.[am]}$$$$V2.0)
IC50 (Shc SH2 domain [1]): 112.5 ± 0.7 µM
Shc SH2 domain binding affinity relative to parent Gly-containing peptide 45 (Shc SH2 domain [1]; relative to 45 (IC50 = 248 μM)): approximate doubling of binding affinity

Molecule: CC(=O)N[C@@H](Cc1ccc(OP(=O)(O)O)cc1)C(=O)N[C@@H](CCC(N)=O)C(=O)NCC(N)=O [Ac-pY-Q-G-amide] (HELM PEPTIDE1{[ac].[O=C([C@H](Cc1ccc(OP(=O)(O)O)cc1)N[*:1])[*:2]].Q.G.[am]}$$$$V2.0)
IC50 (Shc SH2 domain [1]): > 500 µM

Molecule: CC(C)C[C@H](NC(=O)CNC(=O)[C@H](CCC(N)=O)NC(=O)[C@H](Cc1ccc(OP(=O)(O)O)cc1)NC(=O)[C@H](CC(C)C)NC(=S)Nc1ccc2c(c1)C(=O)OC21c2ccc(O)cc2Oc2cc(O)ccc21)C(=O)N[C@@H](CO)C(N)=O [compound 3, FITC-L-pY-Q-G-L-S-amide] (HELM PEPTIDE1{[O=C1OC2(c3ccc(O)cc3Oc3cc(O)ccc32)c2ccc(NC(=S)[*:2])cc21].L.[O=C([C@H](Cc1ccc(OP(=O)(O)O)cc1)N[*:1])[*:2]].Q.G.L.S.[am]}$$$$V2.0)
Kd (Shc SH2 domain [2]; FITC-containing peptides): complete loss of binding affinity
Kd ± s.d. (Shc SH2 domain [2]): n.b. ^b

Molecule: CC(C)C[C@H](NC(=O)CNC(=O)[C@H](CCC(N)=O)NC(=O)[C@H](Cc1ccc(OP(=O)(O)O)cc1)NC(=O)[C@H](CC(C)C)NC(=O)CCCCCNC(=S)Nc1ccc2c(c1)C(=O)OC21c2ccc(O)cc2Oc2cc(O)ccc21)C(=O)N[C@@H](CO)C(N)=O [compound 14, FITC-NH-(CH2)5-CO-L-pY-Q-G-L-S-amide] ({FITC-Ahx}-L[pY]QGLS-NH2)
Kd ± s.d. (Shc SH2 domain [2]): n.b.

Molecule: CC(=O)NCCCCC(=O)N[C@@H](Cc1ccc(OP(=O)(O)O)cc1)C(=O)N[C@@H](CCC(N)=O)C(=O)NCC(=O)N[C@@H](CC(C)C)C(=O)N[C@@H](CO)C(N)=O [compound 15, Ac-NH-(CH2)4-CO-pY-Q-G-L-S-amide] (HELM PEPTIDE1{[ac].[O=C(CCCCN[*:1])[*:2]].[O=C([C@H](Cc1ccc(OP(=O)(O)O)cc1)N[*:1])[*:2]].Q.G.L.S.[am]}$$$$V2.0)
IC50 (Shc SH2 domain [1]): 158 ± 10 µM

Molecule: Ac-pY-Q-G-L-S-amide (peptide)
IC50 (Shc SH2 domain protein [3]): 112 µM

B1: Ac-pY-Q-G-L-amide (peptide)
peptide: YQGL
HELM: PEPTIDE1{[ac].[O=C([C@H](Cc1ccc(OP(=O)(O)O)cc1)N[*:1])[*:2]].Q.G.L.[am]}$$$$V2.0
SMILES: CC(=O)N[C@@H](Cc1ccc(OP(=O)(O)O)cc1)C(=O)N[C@@H](CCC(N)=O)C(=O)NCC(=O)N[C@@H](CC(C)C)C(N)=O
IC50 (Shc SH2 domain protein [11]): 248 µM
